Experimental data taken from ChEMBL document CHEMBL4024771, “Optimization of Orally Bioavailable Enhancer of Zeste Homolog 2 (EZH2) Inhibitors Using Ligand and Property-Based Design Strategies: Identification of Development Candidate …” (J Med Chem, 2018).
Converted amounts (≈) assume the structure as drawn.

Experiments:
[1] = target: Histone-lysine N-methyltransferase EZH2 (Homo sapiens, UniProt Q15910); experiment: Inhibition of EZH2 in human KARPAS422 cells assessed as reduction in H3K27me3 level after 72 hrs by ELISA
Sequence of Histone-lysine N-methyltransferase EZH2 (Homo sapiens, UniProt Q15910) (Q15910 whole entry): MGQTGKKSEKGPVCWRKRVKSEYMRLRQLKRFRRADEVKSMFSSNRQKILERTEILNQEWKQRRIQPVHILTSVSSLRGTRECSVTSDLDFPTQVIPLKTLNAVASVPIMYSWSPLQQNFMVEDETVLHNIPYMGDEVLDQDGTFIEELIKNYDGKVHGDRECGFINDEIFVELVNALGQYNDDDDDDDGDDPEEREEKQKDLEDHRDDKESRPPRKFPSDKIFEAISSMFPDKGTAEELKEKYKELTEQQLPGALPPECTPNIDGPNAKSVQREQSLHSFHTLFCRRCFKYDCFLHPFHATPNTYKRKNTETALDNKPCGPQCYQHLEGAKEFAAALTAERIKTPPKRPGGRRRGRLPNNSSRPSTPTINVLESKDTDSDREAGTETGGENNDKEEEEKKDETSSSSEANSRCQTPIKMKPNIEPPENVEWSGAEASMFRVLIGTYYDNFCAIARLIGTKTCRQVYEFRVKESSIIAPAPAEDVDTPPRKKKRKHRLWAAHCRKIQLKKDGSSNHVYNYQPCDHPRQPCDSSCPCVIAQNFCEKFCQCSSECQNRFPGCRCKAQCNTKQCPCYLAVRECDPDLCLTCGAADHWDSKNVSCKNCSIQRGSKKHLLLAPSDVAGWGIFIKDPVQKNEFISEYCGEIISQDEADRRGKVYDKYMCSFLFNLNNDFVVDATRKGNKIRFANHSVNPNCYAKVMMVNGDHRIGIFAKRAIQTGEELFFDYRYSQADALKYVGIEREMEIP

[2] = Passive permeability in MDCK cells at 2 uM after 90 mins by LC-MS/MS analysis; format: ADME, cell-based, Canis lupus familiaris; conditions: dog; for Papp at […], 2 µM: MDCK, read-out: permeability; for permeability: mdck, 2 µM
Procedure, shortened: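 Low-efflux MDCK cells (MDCK-LE) on 96-well inserts, used on day 4. Monodirectional transport of 2 μM drug in transport buffer with 0.1% DMSO at 37 °C. Donor and receiver sampled at 0 and 90 min for LC−MS/MS. Donor pH 6.5 and 7.4, receiver pH 7.4.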

[3] = test system: KARPAS-422; experiment: Antiproliferative activity against human KARPAS422 cells after 72 hrs by resazurin assay; format: functional, cell-based
[4] = Clearance in human hepatocytes assessed per million cells; format: ADME, cell-based, Hepatocyte; conditions: read-out: CLH
[5] = Thermodynamic solubility in water at 25 degC using crystalline form; format: physicochemical; conditions: read-out: Therm_solubility
[6] = Kinetic solubility of the compound; format: physicochemical; conditions: for solubility kinetic: read-out: Kinetic_solubility
[7] = (§1) Intrinsic clearance in human liver microsomes assessed per mg protein at 1 uM preincubated for 10 mins followed by NADPH addition measured after 45 mins by LC-MS/MS analysis; format: ADME, microsome; conditions: liver microsomes, read-out: CLH
Procedure, shortened: (§2)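 Test compound (1 μM) with pooled liver microsomes (0.8 mg/mL protein) in 100 mM potassium phosphate pH 7.4, 10 min preincubation, started with 2 mM NADPH, 45 min at 37 °C, in triplicate. Samples quenched with cold methanol containing buspirone internal standard, analysed by LC−MS/MS. CLint derived from t1/2 of parent loss (log-linear slope).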

[8] = target: Histone-lysine N-methyltransferase EZH2 (Homo sapiens, UniProt Q15910, Y641N); experiment: Inhibition of EZH2 Y641N mutant (unknown origin) using oligonucleosomes as substrate after 60 mins in presence of [3H]SAM by scintillation counting analysis
Sequence of Histone-lysine N-methyltransferase EZH2 (Homo sapiens, UniProt Q15910, Y641N) (Q15910 whole entry Y641N): as the sequence (Q15910 whole entry) above, with Y641N counted along it

[9] = Lipophilicity, log D of the compound at pH 7.4; conditions: buffer
[10] = test system: Liver; experiment: as §1; format: ADME, microsome; conditions: microsomes, 0.75 h, 1 µM; procedure, shortened: as §2

| Structure (SMILES) | IC50 [1] [nM] | Papp at […], 2 µM [2] [×10⁻⁶ cm/s] | IC50 ([3]; Homo sapiens, KARPAS-422, 72 h) [nM] | hepatocyte CLint [4] [µL/min/1e6 cells] | solubility thermodynamic [5] [µg/mL] | solubility kinetic [6] [µM] | microsomal CLint at 1 µM [7] [µL/min/mg] | Ki [8] [nM] | logD ([9]; pH 7.4, logD) | logD ([9]; pH 7.4) | permeability [2] [×10⁻⁶ cm/s] | IC50 ([3]; karpas-422) [nM] | Kinetic_solubility [6] [µM] | microsomal CLint [10] [µL/min/mg] |
| --- | --- | --- | --- | --- | --- | --- | --- | --- | --- | --- | --- | --- | --- | --- |
| Cc1cc(C)c(CN2CCc3c(Cl)cc(-c4c(C)noc4C)c(Cl)c3C2=O)c(=O)[nH]1 | 17 | 15.7 | 23 | 75 | 2 (≈ 4.48 µM) | 93 to 95 (≈ 41.5 to 42.4 µg/mL) | 107 to 169 | 1.15 | – | – | – | – | – | – |
| Cc1cc(C)c(CN2CCc3c(Cl)cc([C@H](C)CO)c(Cl)c3C2=O)c(=O)[nH]1 | 129 | 12.4 | 186 | – | 34 (≈ 83.1 µM) | 131 (≈ 53.6 µg/mL) | 15.8 | 17 | 2.6 | – | – | – | – | – |
| CCOC(c1cc(Cl)c2c(c1Cl)C(=O)N(Cc1c(C)cc(C)[nH]c1=O)CC2)C1CS(=O)(=O)C1 (single isomer, unassigned) | 6080 | – | – | – | – | – | – | 460 | – | 2.3 | 7.7 | 5560 | 446 | 45.7 |
| COc1cc(C)[nH]c(=O)c1CN1CCc2c(Cl)cc(C(OC)C3CCOC3)c(Cl)c2C1=O (single isomer, unassigned; (+)) | 4 | 7.2 | – | – | – | 433 (≈ 208 µg/mL) | – | < 0.1 | 2.5 | – | – | 9 | – | 60 |
| CCC(OC)c1cc(Cl)c2c(c1Cl)C(=O)N(Cc1c(C)cc(C)[nH]c1=O)CC2 (single isomer, unassigned; (+)) | 72 | 18.2 | – | – | – | – | – | 9 | – | – | – | 183 | 33 | 105 |
| Cc1cc(C)c(CN2CCc3c(Cl)cc(C(CO)c4ccon4)c(Cl)c3C2=O)c(=O)[nH]1 (single isomer, unassigned; (+)) | – | 5.8 | – | – | – | 596 (≈ 276 µg/mL) | – | – | 2 | – | – | 122 | – | 21.2 |
| COC(c1cc(Cl)c2c(c1Cl)C(=O)N(Cc1c(C)cc(C)[nH]c1=O)CC2)C1CCOCC1 (single isomer, unassigned; (+)) | 9 | 13.3 | – | – | – | 57.5 (≈ 27.6 µg/mL) | – | 0.1 | 3.4 | – | – | 19 | – | 129 |
| CCC(O)c1cc(Cl)c2c(c1Cl)C(=O)N(Cc1c(C)cc(C)[nH]c1=O)CC2 (single isomer, unassigned; (+)) | 1050 | 15 | – | – | – | – | – | 130 | 3.1 | – | – | 714 | 59 | 18 |
| COC(c1cc(Cl)c2c(c1Cl)C(=O)N(Cc1c(C)cc(C)[nH]c1=O)CC2)C1CCN(C)CC1 (single isomer, unassigned; (+)) | 9 | 2.7 | – | – | – | 639 (≈ 315 µg/mL) | – | < 0.1 | 1.4 | – | – | 11 | – | < 10.2 |
| CCC(CO)c1cc(Cl)c2c(c1Cl)C(=O)N(Cc1c(C)cc(C)[nH]c1=O)CC2 (single isomer, unassigned; (+)) | 139 | 10.9 | – | – | – | – | – | 4.6 | 2.8 | – | – | 124 | 324 | 66.3 |
| COC(c1cc(Cl)c2c(c1Cl)C(=O)N(Cc1c(C)cc(C)[nH]c1=O)CC2)C1CCN(C(C)=O)CC1 (single isomer, unassigned; (+)) | – | 11.5 | – | – | – | 532 (≈ 277 µg/mL) | – | – | 2.9 | – | – | 22 | – | 92.6 |
| COc1cc(C)[nH]c(=O)c1CN1CCc2c(Cl)cc(C(OC)C3CCN(C(=O)CO)CC3)c(Cl)c2C1=O (single isomer, unassigned; (+)) | – | 1.5 | – | – | – | 480 (≈ 265 µg/mL) | – | – | 1.7 | – | – | 10 | – | 25.6 |
| COc1cc(C)[nH]c(=O)c1CN1CCc2c(Cl)cc(C(OC)C3(C)COC3)c(Cl)c2C1=O (single isomer, unassigned; (+)) | 8 | 5.7 | – | – | – | 486 (≈ 234 µg/mL) | – | 0.7 | 2.3 | – | – | 9 | – | 207 |
| COC(c1cc(Cl)c2c(c1Cl)C(=O)N(Cc1c(C)cc(C)[nH]c1=O)CC2)C1CCN(C2COC2)CC1 (single isomer, unassigned; (+)) | 16 | 7 | – | – | – | 523 (≈ 280 µg/mL) | – | 0.64 | 2.7 | – | – | 25 | – | 72.7 |
| CCOC(c1cc(Cl)c2c(c1Cl)C(=O)N(Cc1c(C)cc(C)[nH]c1=O)CC2)C1CS(=O)(=O)C1 (single isomer, unassigned; (+)) | 62 | 12 | – | – | – | 453 (≈ 233 µg/mL) | – | 2.9 | 2.4 | – | – | 34 | – | 124 |
| COC(c1cc(Cl)c2c(c1Cl)C(=O)N(Cc1c(C)cc(C)[nH]c1=O)CC2)C1CCOC1 (single isomer, unassigned; (+)-10a) | 7 | 17.1 | – | – | – | – | – | 0.6 | 3 | – | – | 25 | 436 | 108 |
| COC(c1cc(Cl)c2c(c1Cl)C(=O)N(Cc1c(C)cc(C)[nH]c1=O)CC2)C1CCOC1 (single isomer, unassigned; (-)10c) | 494 | – | – | – | – | – | – | 30 | – | – | 15.4 | 406 | 457 | 93.3 |
| Cc1cc(C)c(CN2CCc3c(Cl)cc(C(CO)C4CCOCC4)c(Cl)c3C2=O)c(=O)[nH]1 (single isomer, unassigned; (-)) | 11 | 2.9 | – | – | – | – | – | 0.15 | 2.3 | – | – | 11 | 540 | 41.5 |
| COc1cc(C)[nH]c(=O)c1CN1CCc2c(Cl)cc(C(OC)C3CCOC3)c(Cl)c2C1=O (single isomer, unassigned; form 1) | 110 | – | – | – | – | – | – | 42 | – | – | 8.4 | 113 | 521 | 97.2 |
| COc1cc(C)[nH]c(=O)c1CN1CCc2c(Cl)cc(C(OC)C3CCOC3)c(Cl)c2C1=O (stereo in doubt; 22b) | 16 | – | – | – | – | – | – | 0.19 | – | – | 7.2 | 24 | 439 | 66.9 |
| COC(c1cc(Cl)c2c(c1Cl)C(=O)N(Cc1c(C)cc(C)[nH]c1=O)CC2)C1CCN(C(=O)CO)CC1 (stereo in doubt; (+)-16a) | 13 | 7.3 | – | – | – | 508 (≈ 273 µg/mL) | – | 0.25 | 2.2 | – | – | 21 | – | 42 |
| COC(c1cc(Cl)c2c(c1Cl)C(=O)N(Cc1c(C)cc(C)[nH]c1=O)CC2)C1CCS(=O)(=O)CC1 (stereo in doubt; (+)-18a) | – | 6.3 | – | – | – | 373 (≈ 197 µg/mL) | – | – | 2.2 | – | – | 24 | – | 40 |
| COC(C)c1cc(Cl)c2c(c1Cl)C(=O)N(Cc1c(C)cc(C)[nH]c1=O)CC2 (stereo in doubt; (-)9a) | – | 26 | – | – | – | – | – | – | 3.3 | – | – | 282 | 55.3 | 158 |
| CCC(O)c1cc(Cl)c2c(c1Cl)C(=O)N(Cc1c(C)cc(C)[nH]c1=O)CC2 (stereo in doubt; (-)-3b) | 5350 | – | – | – | – | 56 (≈ 22.9 µg/mL) | – | 420 | – | – | 15.7 | 3550 | – | 8 |
| Cc1cc(C)c(CN2CCc3c(Cl)cc(C(CO)C4CCOC4)c(Cl)c3C2=O)c(=O)[nH]1 (stereo in doubt; (-)-6b) | 15 | 2.5 | – | – | – | – | – | 0.38 | 2.1 | – | – | 17 | 508 | 25.9 |
